The results in this text go back to ChEMBL document CHEMBL2163223, “Synthesis and evaluation of novel α-fluorinated (E)-3-((6-methylpyridin-2-yl)ethynyl)cyclohex-2-enone-O-methyl oxime (ABP688) derivatives as metabotropic glutamate receptor subtype 5 PET radiotracers” (J Med Chem, 2012).

What is called Ki is the dissociation constant of the complex between target and ligand, obtained from inhibition or displacement. Broadly, the logD is lipophilicity at a set pH, counting ionised and neutral species. High values mean a more lipophilic compound, low ones a more hydrophilic compound. For orientation: Kd means the concentration at which binding is half-saturated. Higher therefore signals weaker binding.

SMILES strings stand for the structures. Calls of active or inactive are those of the source. The calls are words filed in the database; no cut-off is given here.

Data set [1] has as its target T1, Metabotropic glutamate receptor 5 (Rattus norvegicus, UniProt P31424). Description: Displacement of [3H]-ABP688 from mGluR5 receptor in Sprague-Dawley rat brain after 45 mins by beta counting. Summed up: (§1)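 0.1 mg protein incubated in triplicate at ambient temperature with 2 nM [3H]-ABP688 and competitor 10 pM–100 μM for 45 min. Nonspecific binding from 100 μM MMPEP. Filtered, β-counted.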
(Displacement assays read how much labelled ligand stays bound in the presence of the test substance.)

The nature of data set [2]: Lipophilicity, log D of the compound at pH 7.4 by HPLC analysis. In kind it is physicochemical. The following applies: buffer.
Data set [3] is described as follows: Lipophilicity, log D of the compound at pH 7.4 using shake flask method. Conditions: buffer. In kind it is physicochemical.
Data set [4] addresses Metabotropic glutamate receptor 5 (Rattus norvegicus) (UniProt P31424). Kind of data set: Binding affinity to mGluR5 receptor in Wistar rat brain at 1 to 10 nM after 45 mins by autoradiography in presence of ABP688. The following applies: tested as the 18F-labelled form. A digest of the protocol: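 Horizontal brain slices (20 μm) from a male Wistar rat were thawed and preincubated on ice for 10 min in HEPES buffer with 0.1% BSA. They were then incubated with 1 or 10 nM radiotracer, alone or with 100 nM ABP688, in HEPES for 45 min at ambient temperature. Washed on ice in HEPES/0.1% BSA, then twice in HEPES (3 min each), and dipped in water.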

The nature of data set [5]: Chemical stability in phosphate buffer at 21 MBq at pH 7.4 after 2 hrs by HPLC analysis. Conditions: pH 7.4, 2 h.
The target of data set [6] is T1, Metabotropic glutamate receptor 5. Kind of data set: Binding affinity to mGluR5 receptor in Sprague-Dawley rat brain by beta counting. A digest of the protocol: as §1
In the next data set the test system is Plasma. Kind of data set: Metabolic stability of the compound in rat plasma at 7 to 8 MBq after 2 hrs by HPLC analysis. Type of data set: ADME, cell-free. The following applies: in the assay text read “21 MBq” for “7 to 8 MBq”. A digest of the protocol: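 Radiotracer (21 MBq) incubated at 37 °C for up to 2 h in phosphate buffer (4 mM KH2PO4/Na2HPO4, 155 mM NaCl, pH 7.4) or rat plasma. Samples taken at several time points, quenched with ice-cold MeCN. Plasma samples centrifuged at 12000g for 10 min. Samples filtered; supernatants analyzed by radio-HPLC on a reversed-phase C18 column with 70% aq MeCN.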

T1 sequence (P31424 whole entry): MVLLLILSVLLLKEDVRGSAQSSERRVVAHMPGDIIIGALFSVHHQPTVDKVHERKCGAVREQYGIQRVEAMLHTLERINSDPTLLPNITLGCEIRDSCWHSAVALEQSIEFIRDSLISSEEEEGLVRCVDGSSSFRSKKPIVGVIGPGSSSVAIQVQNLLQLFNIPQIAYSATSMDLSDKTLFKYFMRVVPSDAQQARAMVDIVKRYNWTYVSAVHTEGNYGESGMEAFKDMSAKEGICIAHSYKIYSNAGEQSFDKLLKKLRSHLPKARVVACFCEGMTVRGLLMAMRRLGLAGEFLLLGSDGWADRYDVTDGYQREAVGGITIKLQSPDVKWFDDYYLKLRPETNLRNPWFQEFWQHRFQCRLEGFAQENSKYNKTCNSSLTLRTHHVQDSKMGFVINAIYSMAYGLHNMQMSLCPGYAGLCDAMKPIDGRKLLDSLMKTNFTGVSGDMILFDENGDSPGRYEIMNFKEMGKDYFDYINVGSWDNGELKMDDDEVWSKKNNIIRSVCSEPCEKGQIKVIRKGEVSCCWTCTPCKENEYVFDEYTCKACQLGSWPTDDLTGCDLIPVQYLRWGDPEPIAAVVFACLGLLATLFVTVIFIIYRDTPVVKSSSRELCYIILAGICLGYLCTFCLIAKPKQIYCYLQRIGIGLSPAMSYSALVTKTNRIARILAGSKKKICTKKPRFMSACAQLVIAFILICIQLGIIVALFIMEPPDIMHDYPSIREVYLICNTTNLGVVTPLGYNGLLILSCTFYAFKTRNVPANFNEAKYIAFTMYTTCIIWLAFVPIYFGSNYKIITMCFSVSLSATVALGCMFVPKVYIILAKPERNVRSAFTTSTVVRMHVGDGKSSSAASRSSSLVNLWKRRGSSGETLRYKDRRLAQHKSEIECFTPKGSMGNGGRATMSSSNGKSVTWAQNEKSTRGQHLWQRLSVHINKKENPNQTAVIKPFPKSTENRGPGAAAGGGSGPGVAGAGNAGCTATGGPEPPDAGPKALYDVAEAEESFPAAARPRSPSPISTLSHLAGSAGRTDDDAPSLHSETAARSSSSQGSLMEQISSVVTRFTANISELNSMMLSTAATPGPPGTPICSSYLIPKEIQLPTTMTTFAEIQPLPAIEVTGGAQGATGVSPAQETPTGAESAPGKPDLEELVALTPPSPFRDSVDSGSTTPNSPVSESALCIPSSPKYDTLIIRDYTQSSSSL
Chain of Metabotropic glutamate receptor 5 (Rattus norvegicus) (P31424 21-1203 limits assumed): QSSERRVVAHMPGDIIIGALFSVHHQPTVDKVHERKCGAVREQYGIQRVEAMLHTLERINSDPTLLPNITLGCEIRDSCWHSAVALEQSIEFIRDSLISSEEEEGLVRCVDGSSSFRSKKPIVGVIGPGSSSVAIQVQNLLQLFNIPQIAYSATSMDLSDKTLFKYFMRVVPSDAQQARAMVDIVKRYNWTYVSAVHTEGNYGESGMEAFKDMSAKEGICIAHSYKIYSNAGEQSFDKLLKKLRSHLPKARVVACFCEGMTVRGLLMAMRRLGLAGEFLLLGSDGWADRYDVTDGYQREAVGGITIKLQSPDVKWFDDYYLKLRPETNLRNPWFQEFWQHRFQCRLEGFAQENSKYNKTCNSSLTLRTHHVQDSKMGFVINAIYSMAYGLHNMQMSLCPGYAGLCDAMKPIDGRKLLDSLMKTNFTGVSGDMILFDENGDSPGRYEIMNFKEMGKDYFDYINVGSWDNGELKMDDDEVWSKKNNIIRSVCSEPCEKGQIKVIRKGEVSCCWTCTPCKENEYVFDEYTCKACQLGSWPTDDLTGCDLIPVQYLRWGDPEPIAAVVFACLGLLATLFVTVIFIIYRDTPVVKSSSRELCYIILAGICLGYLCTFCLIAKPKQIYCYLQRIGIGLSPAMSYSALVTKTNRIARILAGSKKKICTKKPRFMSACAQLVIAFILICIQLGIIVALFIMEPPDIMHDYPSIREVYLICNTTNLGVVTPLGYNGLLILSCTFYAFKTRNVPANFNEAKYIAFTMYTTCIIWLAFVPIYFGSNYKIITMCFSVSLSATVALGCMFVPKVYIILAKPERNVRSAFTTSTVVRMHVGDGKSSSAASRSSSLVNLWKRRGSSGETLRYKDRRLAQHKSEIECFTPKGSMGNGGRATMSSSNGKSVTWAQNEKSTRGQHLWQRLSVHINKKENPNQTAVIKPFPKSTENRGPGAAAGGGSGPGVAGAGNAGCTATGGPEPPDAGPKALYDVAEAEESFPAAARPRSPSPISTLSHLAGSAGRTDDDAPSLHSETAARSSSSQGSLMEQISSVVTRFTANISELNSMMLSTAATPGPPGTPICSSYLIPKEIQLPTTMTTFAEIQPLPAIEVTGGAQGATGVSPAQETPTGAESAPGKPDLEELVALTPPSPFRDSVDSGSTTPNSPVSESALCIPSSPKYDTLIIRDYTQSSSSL

On to `CCO/N=C1/C=C(C#Cc2cccc(C)n2)CCC1F` (stereo unspecified), for which, in data set [1], affinity was put at a Ki of 13 nM.
The same measure, in the same setting: in the case of `CO/N=C1/C=C(C#Cc2ccccn2)CCC1F` (stereo unspecified) it was 3.4 nM.
As to `CCO/N=C1\C=C(C#Cc2ccccn2)CCC1F` (stereo unspecified), the logD was 2.1 in data set [2] and 3.5 in data set [3]. The outcome in data set [4] was Active. The Ki in data set [1] is 31.2 nM.
On to `CCO/N=C1/C=C(C#Cc2ccccn2)CCC1F` (stereo unspecified), for which the inhibition constant (Ki) in data set [1] worked out at 5.7 nM.
Same read-out and setting: the same measure for `CO/N=C1/C=C(C#Cc2cccc(C)n2)CCC1F` (stereo unspecified): 8.5 nM.
Turning to `CCO/N=C1\C=C(C#Cc2ccccn2)CCC1[18F]` (stereo unspecified), the Stability entry (in data set [5]; with Plasma) was “Stable” in each case. The molecule further displayed a dissociation constant Kd in data set [6] of 70 nM.
